Apaf1 inhib: blocks human Apaf-1 apoptosome activity | inhibition, % at 20 µM | 330,000 compounds, 0.71% hits | reconstituted apoptosome caspase-3 activity, DEVD-Rh110 fluorescence | AID 489030; active = inhibition of at least 40% at 20 µM;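 also: plate controls were DMSO wells for no effect and DEVD-CHO caspase inhibitor wells for full effect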
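Material: reconstituted apoptosome with Apaf-1, cytochrome c, caspase-9, procaspase-3, dATP. Technique: Rh110 fluorescence intensity. Buffer or medium: pH 7.5 Hepes buffer with CHAPS, BSA, DTT. Times: 30 min plus 50 min, RT.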
MEKK3 PB1 HTS: MEKK3-MEK5 PB1 interaction, increase or decrease | 290,000 compounds, 1.4% hits | binding response (% of control), % at 10 µM | Q99759 | bead-based flow cytometry, Alexa488-MEK5 binding to MEKK3; actives lie on both sides; 0 = blocked by unlabeled MEK5, 100 = vehicle;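 active = binding response more than 3 SD above or below the average of its plate-row segment, actives on both sides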;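 also: Alexa488 bead fluorescence after subtracting the streptavidin-only scavenger bead signal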
PREPL inh: inhibitors of human prolyl oligopeptidase-like enzyme PREPL. Q4J6C6. recombinant PREPL, fluorescence polarization activity-based probe. inhibition, % at 5.96 µM. 320,000 compounds, 0.68% hits; in the data active = inhibition above about 43%;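 also: 0% = enzyme with DMSO and 100% = wells lacking enzyme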
MEKK2wt PB1 HTS: raises or lowers MEK5 binding to wildtype human MEKK2 PB1 domain; Q9Y2U5; bead flow cytometry, Alexa488-MEK5 binding to MEKK2 WT; actives lie on both sides; AID 1531; binding response (% of control), % at 10 µM; 290,000 compounds, 1.1% hits; in the data active = binding response below about 67% or above about 130%
UBC13 polyUb: blocks human UBC13 polyubiquitin chain formation; TR-FRET; inhibition, % at 20 µM; 330,000 compounds, 0.47% hits; AID 485273; in the data active = inhibition above about 45%, passing the limit was not always enough
Target sequence (P61088 whole entry, looked up): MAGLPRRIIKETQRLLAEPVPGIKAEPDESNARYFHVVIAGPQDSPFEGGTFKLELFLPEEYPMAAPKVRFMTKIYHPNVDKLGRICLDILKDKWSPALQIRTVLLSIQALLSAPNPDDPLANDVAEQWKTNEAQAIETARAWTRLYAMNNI
MEKK2 mut-MEK5: signal of MEK5 binding to mutant human MEKK2 PB1 domain | 290,000 compounds, 0.35% hits | percent response, % at 10 µM | bead flow cytometry, Alexa488-MEK5 binding to MEKK2 mutant | AID 1530; in the data active = percent response above about 24%, passing the limit was not always enough
MEKK2wt confirm: raises or lowers MEK5 binding to wildtype human MEKK2, retest; shares compounds with MEKK3 PB1 HTS; bead flow cytometry, Alexa488-MEK5 binding to MEKK2 WT; actives lie on both sides; binding response (% of control), % at 10 µM; 5,900 compounds, 2.4% hits; AID 1892; in the data active = binding response below about 16% or above about 210%; inactive = in between
MEKK2mut confirm: signal of MEK5 binding to mutant human MEKK2, retest; shares compounds with MEKK3 PB1 HTS; bead flow cytometry, Alexa488-MEK5 binding to MEKK2 mutant; percent response, % at 10 µM; 5,900 compounds, 2% hits; AID 1893; in the data active = percent response mostly above about 71%, no sharp cut-off; inactive = mostly below about 38%;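 also: higher means compound restores mutant binding toward wildtype level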
MEKK3 confirm: confirmation of inhibitors of MEK5 binding to human MEKK3. shares compounds with MEKK3 PB1 HTS. bead flow cytometry, Alexa488-MEK5 binding to MEKK3; hits give low values. binding response (% of control), % at 10 µM. 5,900 compounds, 1.8% hits;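 active = binding response below 72% of control, or above a set upper limit, though filed actives all read lower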;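 also: 100% = DMSO only wells and 0% = binding blocked by excess unlabeled MEK5; lower values mean stronger disruption of MEK5 binding to MEKK3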
Casp3 counter: caspase-3 inhibition (UBC13 counter-screen); shares compounds with UBC13 polyUb; Recombinant caspase-3, Caspase-Glo 3/7 luminescence, 60 min; inhibition, % at 20 µM; 1,400 compounds, 4% hits; AID 488856;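 active = mean inhibition across replicates above about 26%, limit read from the data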;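 also: plate controls were DMSO with caspase-3 for no effect and DMSO wells lacking enzyme for full effect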
Target sequence (P42574 whole entry, looked up): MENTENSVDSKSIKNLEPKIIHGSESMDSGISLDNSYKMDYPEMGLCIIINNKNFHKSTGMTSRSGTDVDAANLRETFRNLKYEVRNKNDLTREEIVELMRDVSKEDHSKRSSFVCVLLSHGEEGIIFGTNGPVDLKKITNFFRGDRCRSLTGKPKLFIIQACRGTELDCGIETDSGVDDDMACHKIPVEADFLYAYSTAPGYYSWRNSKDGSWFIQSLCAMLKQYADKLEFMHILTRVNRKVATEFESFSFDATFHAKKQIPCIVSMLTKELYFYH
UBC13 conf: human UBC13 polyubiquitin inhibition, confirmed; shares compounds with UBC13 polyUb; inhibition, % at 10 µM; AID 488859; 1,400 compounds, 68% hits; UBC13 polyubiquitination, TR-FRET, biochemical; in the data active = inhibition above about 45%
Active calls of the source: *; . = not tested or not shown. This is a sample that favours compounds with a hit; in the whole collection about 3.1% have one here.

SMILES	Apaf1 inhib	MEKK3 PB1 HTS	PREPL inh	MEKK2wt PB1 HTS	UBC13 polyUb	MEKK2 mut-MEK5	MEKK2wt confirm	MEKK2mut confirm	MEKK3 confirm	Casp3 counter	UBC13 conf
CCCCCc1cc(=O)oc2c(C(CCN(CC)CC)c3cc(OC)c(OC)c(OC)c3)c(OC)cc(OC)c12 (centres undefined)	24	116	6	218*	85*	34*	136	15	84	-2	73*
COc1cc([N+](=O)[O-])cc2cc(C(=O)NC(C)(C)C)c(=O)oc12	-3	106	1	108	-29	9	.	.	.	.	.
CCN1CCN(Cc2ccc(NC(=O)c3ccc(C)c(NC(=O)c4c[nH]c5cc(C(F)(F)F)ccc5c4=O)c3)cc2C(F)(F)F)CC1	39	115	-16	199*	108*	83*	224*	131*	93	-5	100*
Cc1ccccc1OCC(O)CN1CCN(CCN2C(=O)c3cccc4cccc(c34)C2=O)CC1 (centres undefined)	23	137*	-17	111	50*	1	132	15	106	0	76*
CCN(CC)CCNC(=O)c1cc2c(s1)-c1ccccc1SC2	5	107	-13	146*	50*	25*	129	13	105	-4	53*
Fc1ccc(C2=Nc3cccc4cccc(c34)N2)cc1	9	99	10	98	-50	-5	.	.	.	.	.
COc1cccc2sc(N(CCCN(C)C)C(=O)c3sc4ccccc4c3Cl)nc12	-1	119	-56	211*	45*	63*	125	16	108	2	69*
CCCCOc1ccc(Cl)cc1Nc1nc(NCCO)nc(N2CCCC2)n1	30	110	7	141*	60*	9	112	3	99	-4	19
COC(=O)C1CCN(Cc2cn(-c3ccccc3)nc2-c2ccc3c(c2)OCO3)CC1	9	100	8	108	6	0	.	.	.	.	.
O=C(Nc1ccccc1F)C1CCN(S(=O)(=O)c2cccc3nonc23)CC1	9	101	-2	101	-6	-3	.	.	.	.	.
O=c1/c(=C\c2cccc(O)c2)sc2nc(-c3ccccc3)c(-c3ccccc3)n12	12	84	2	75	10	-22	.	.	.	.	.
COc1cc2c3nnc(-c4ccc(F)cc4)c-3cn(Cc3ccc(C)cc3)c2cc1OC	37	116	-42	179*	49*	50*	204	74*	109	2	16
C#CCOCCOCCOCCNc1nc(N2CCN(C(=O)[C@H]([C@@H](C)CC)n3cc([C@@H](N)CC(C)C)nn3)CC2)nc(N2CCN(C(=O)[C@H](Cc3ccc(O)cc3)n3cc([C@@H](N)C(C)CC)nn3)CC2)n1 (some centres undefined)	10	106	-4	156*	57*	21	129	15	103	0	51*
CC(C)C[C@@H](CN=[N+]=[N-])N1CCN(Cc2ccccc2)CCC1=O	12	103	10	106	-4	1	.	.	.	.	.
COCCn1nnnc1C(c1cccs1)N1CCN(c2cc(C)ccc2C)CC1 (centres undefined)	20	84	-7	87	-5	-6	.	.	.	.	.
C=CCc1ccccc1OCC(O)CN1CCN(CCN2C(=O)c3cccc4cccc(c34)C2=O)CC1 (centres undefined)	18	111	10	193*	59*	23	155	17	105	-4	97*
COc1cc(OC)c2c(-c3ccccc3)cc(=O)oc2c1C(CCN1CCCC1)c1ccc2c(c1)OCO2 (centres undefined)	49*	128*	17	175*	52*	23	159	34	103	3	32
COc1cccc(-c2nn(C)c3sc(C(=O)NCCCN(C)Cc4ccccc4)cc23)c1	9	106	-48	147*	53*	22	146	46	105	-3	59*
Cc1cccc(CS(=O)(=O)Cc2ccc(C(=O)NC3CCCCC3)o2)c1	7	102	2	97	-1	0	.	.	.	.	.
Cc1nc(N)sc1C(=O)N/N=C/c1ccco1	-10	131*	-1	105	72*	1	101	5	104	25	63*
COCCN(CC(=O)Nc1cccc(C)c1C)C(=O)c1oc2ccccc2c1C	-6	.	3	.	4	.	.	.	.	.	.
Cc1ccc2cc(CN(Cc3ccco3)C(=O)C3CCCCC3)c(=O)[nH]c2c1C	21	92	4	98	-4	-7	.	.	.	.	.
CCN1CCN(Cc2ccc(NC(=O)c3ccc(C)c(/C=C/c4cnc(Nc5cc(N6CCNCC6)nc(C)n5)cn4)c3)cc2C(F)(F)F)CC1	32	114	28	401*	123*	205*	280*	169*	118	-1	116*
CCCC(=O)NCCc1nc2ccccc2n1CCC	13	100	-2	101	-1	6	.	.	.	.	.
COc1ccc(S(=O)(=O)Nc2ccccc2OC)cc1N=Nc1c(O)[nH]c(=S)[nH]c1=O	-2	.	19	.	-189	.	.	.	.	.	.
CCC[C@@H](CN[C@@H](CNC)[C@H](C)CC)NCC1CCC(C(C)(C)C)CC1 (some centres undefined)	3	103	28	148*	63*	5	134	35	109	-3	61*
CC(C)N1CCC(=NNC(=O)c2cccs2)CC1	-3	105	3	112	-1	7	.	.	.	.	.
O=C(NC(=S)N1CCOCC1)C12CC3CCC(CC(C3)C1)C2	-10	100	0	110	1	10	.	.	.	.	.
C#CCOCCOCCOCCNc1nc(N2CCN(C(=O)[C@H]([C@@H](C)CC)n3cc([C@@H](N)Cc4ccc(O)cc4)nn3)CC2)nc(N2CCN(C(=O)[C@H](Cc3ccc(O)cc3)n3cc([C@@H](N)C(C)CC)nn3)CC2)n1 (some centres undefined)	35	109	23	191*	64*	58*	140	12	106	1	57*
O=C(Cn1cc(C(F)(F)F)ccc1=O)NCCc1ccc(Cl)cc1Cl	16	105	4	107	-17	6	.	.	.	.	.

Screening data (PubChem)
